Calls of active or inactive are those of the source. No cut-off for these calls is given here.
Legend:
[1] = organism: Homo sapiens; experiment: Selectivity ratio of inhibition of recombinant human CYP2D6 to IC50 for inhibition of recombinant human soluble epoxide hydrolase
[2] = target: T1, Bifunctional epoxide hydrolase 2 (Homo sapiens, UniProt P34913); experiment: Inhibition of recombinant human soluble epoxide hydrolase using CMNPC as substrate preincubated for 5 mins followed by substrate addition and measured at 30 secs interval for 10 mins by fluorescence assay
T1 sequence (P34913 whole entry): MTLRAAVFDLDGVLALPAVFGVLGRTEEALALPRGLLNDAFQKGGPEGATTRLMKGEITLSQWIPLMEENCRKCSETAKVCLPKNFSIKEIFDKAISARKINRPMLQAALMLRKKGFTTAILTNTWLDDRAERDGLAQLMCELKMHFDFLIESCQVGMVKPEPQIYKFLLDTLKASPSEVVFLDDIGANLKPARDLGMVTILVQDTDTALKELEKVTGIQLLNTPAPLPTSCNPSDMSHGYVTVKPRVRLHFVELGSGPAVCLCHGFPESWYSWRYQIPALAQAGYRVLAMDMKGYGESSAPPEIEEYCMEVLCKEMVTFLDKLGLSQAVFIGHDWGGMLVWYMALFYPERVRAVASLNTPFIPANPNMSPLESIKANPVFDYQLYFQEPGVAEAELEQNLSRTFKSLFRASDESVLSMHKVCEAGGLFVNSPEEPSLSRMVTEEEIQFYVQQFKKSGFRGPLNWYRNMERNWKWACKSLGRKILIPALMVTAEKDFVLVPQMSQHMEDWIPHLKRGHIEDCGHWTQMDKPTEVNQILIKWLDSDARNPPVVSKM

[3] = Selectivity ratio of inhibition of recombinant human CYP3A4 to IC50 for inhibition of recombinant mouse soluble epoxide hydrolase using DBF as substrate
[4] = Selectivity ratio of inhibition of recombinant human CYP3A4 to IC50 for inhibition of recombinant mouse soluble epoxide hydrolase using 7-BFC as substrate
[5] = organism: Homo sapiens; experiment: Selectivity ratio of inhibition of recombinant human CYP1A2 to IC50 for inhibition of recombinant human soluble epoxide hydrolase
[6] = Efflux ratio of apparent permeability across basolateral to apical side over apical to basolateral side in human Caco-2 cells at 10 uM measured after 2 hrs by LC-MS/MS analysis
[7] = Half life in CD-1 mouse at 1 mg/kg, iv measured up to 24 hrs by LC-MS analysis; type: ADME, organism-based; conditions: in vivo
Outline: (§1)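 Single dose, 1 mg/kg, given to mice intravenously or intraperitoneally. Parameters are taken from the plasma concentration–time profile: T1/2, Tmax, Cmax, C0 (iv only), AUClast, AUCINF_obs, Vz and Cl. Bioavailability is derived from ip versus iv exposure.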

[8] = Apparent volume of distribution in CD-1 mouse at 1 mg/kg, iv measured up to 24 hrs by LC-MS analysis; type: ADME, organism-based; conditions: in vivo; outline: as §1
[9] = system: Mus musculus; experiment: Protection against cerulein-induced acute pancreatitis in C57BL/6J mouse assessed as reduction in ATF3 mRNA level at 3 mg/kg administered 24 hrs post-cerulein addition and measured after 24 hrs by Trisure-reagent based RT-PCR analysis; type: functional, organism-based
Outline: (§2)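 Post-induction (treatment) protocol in C57BL/6J mice. Acute pancreatitis is induced by several cerulein administrations, followed by ip sEH inhibitor at 3 or 30 mg/kg. Pancreatic mRNA of TNF-α, IL-1β, MCP-1 and ATF3 is quantified against control and cerulein-only groups. Mean ± SEM, n = 5 per group.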

[10] = system: Mus musculus; experiment: Protection against cerulein-induced acute pancreatitis in C57BL/6J mouse assessed as reduction in ATF3 mRNA level at 30 mg/kg administered 24 hrs post-cerulein addition and measured after 24 hrs by Trisure-reagent based RT-PCR analysis; type: functional, organism-based; outline: as §2
[11] = system: Mus musculus; experiment: Protection against cerulein-induced acute pancreatitis in C57BL/6J mouse assessed as reduction in inflammation at 30 mg/kg administered 24 hrs post-cerulein addition and measured after 24 hrs by H and E staining based histological analysis; type: functional, organism-based
Outline: (§3)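 H&E-stained pancreas sections are scored for edema and inflammation. Groups are control, cerulein and cerulein plus inhibitor, in both the pre-induction and post-induction cerulein acute pancreatitis models in mice.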

[12] = system: Mus musculus; experiment: Protection against cerulein-induced acute pancreatitis in C57BL/6J mouse assessed as reduction in TNF-alpha mRNA level at 30 mg/kg administered 24 hrs post-cerulein addition and measured after 24 hrs by Trisure-reagent based RT-PCR analysis; type: functional, organism-based; outline: as §2
[13] = Acute toxicity in CD-1 mouse assessed as effect on body weight at 5 to 80 mg/kg, ip administered daily for 5 days and measured for 5 days; type: organism-based; conditions: in vivo, 240 h, dose 5-80 mg/kg, time 10 day
Outline: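 Mice received the compound intraperitoneally once a day for five consecutive days at 5, 10, 20 and 80 mg/kg. Acute toxicity was judged from body weight during treatment, apparent behaviour problems and the presence of petechiae.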

[14] = system: Mus musculus; experiment: Protection against cerulein-induced acute pancreatitis in C57BL/6J mouse assessed as reduction in edema at 30 mg/kg administered 24 hrs post-cerulein addition and measured after 24 hrs by H and E staining based histological analysis; type: functional, organism-based; outline: as §3
[15] = Apparent volume of distribution in CD-1 mouse at 1 mg/kg, ip measured up to 24 hrs by LC-MS analysis; type: ADME, organism-based; conditions: in vivo; outline: as §1
[16] = Clearance in CD-1 mouse at 1 mg/kg, ip measured up to 24 hrs by LC-MS analysis; type: ADME, organism-based; conditions: in vivo; outline: as §1
[17] = system: Mus musculus; experiment: Protection against cerulein-induced acute pancreatitis in C57BL/6J mouse assessed as reduction in inflammation at 30 mg/kg administered twice per day for 5 days followed by cerulein addition and measured 24 hrs post-last dose by H and E staining based histological analysis; type: functional, organism-based; conditions: time 6.0 day; outline: as §3
[18] = system: Mus musculus; experiment: Protection against cerulein-induced acute pancreatitis in C57BL/6J mouse assessed as reduction in MCP1 mRNA level at 30 mg/kg administered 24 hrs post-cerulein addition and measured after 24 hrs by Trisure-reagent based RT-PCR analysis; type: functional, organism-based; outline: as §2
[19] = system: Mus musculus; experiment: Protection against cerulein-induced acute pancreatitis in C57BL/6J mouse assessed as reduction in IL-1beta mRNA level at 30 mg/kg administered twice per day for 5 days followed by cerulein addition and measured 24 hrs post-last dose by Trisure-reagent based RT-PCR analysis; type: functional, organism-based; conditions: time 6.0 day
Outline: (§4)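 Pre-induction (prevention) protocol in C57BL/6J mice. Inhibitor is given ip at 30 mg/kg before cerulein induction of acute pancreatitis. Pancreatic mRNA of TNF-α, IL-1β, MCP-1 and ATF3 is compared with control and cerulein-only mice. Mean ± SEM, n = 5 per group.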

[20] = system: Mus musculus; experiment: Protection against cerulein-induced acute pancreatitis in C57BL/6J mouse assessed as reduction in IL1-beta mRNA level at 3 mg/kg administered 24 hrs post-cerulein addition and measured after 24 hrs by Trisure-reagent based RT-PCR analysis; type: functional, organism-based; outline: as §2
[21] = system: Mus musculus; experiment: Protection against cerulein-induced acute pancreatitis in C57BL/6J mouse assessed as reduction in MCP1 mRNA level at 3 mg/kg administered 24 hrs post-cerulein addition and measured after 24 hrs by Trisure-reagent based RT-PCR analysis; type: functional, organism-based; outline: as §2
[22] = system: Mus musculus; experiment: Protection against cerulein-induced acute pancreatitis in C57BL/6J mouse assessed as reduction in TNF-alpha mRNA level at 30 mg/kg administered twice per day for 5 days followed by cerulein addition and measured 24 hrs post-last dose by Trisure-reagent based RT-PCR analysis; type: functional, organism-based; conditions: time 6.0 day; outline: as §4

Compound `CC(=O)N1CCC(NC(=O)NC23CC4CC(CC(C4)O2)C3)CC1` has a Selectivity ratio [1] of over 100, an IC50 [2] of 29.9 nM and a Selectivity ratio [3] of over 100. The Selectivity ratio [4] was over 100, the Selectivity ratio [5] was over 100 and the efflux ratio at 2 h, 10 µM [6] was 4.3.

For `CC(C)S(=O)(=O)N1CCC(NC(=O)NC23CC4CC(CC(C4)O2)C3)CC1`, the t1/2 [7] was 2.8 h, the Vz [8] was 67.73 L/kg and the Activity [9] was “inactive”. The Activity [10] was “Active”, the Activity [11] was “Active” and the Activity [12] was “Active”. For the same compound, the Activity [13] was “Non-Toxic”, the Activity [14] was “Active” and the Vz [15] was 124.02 L/kg. The CL/F [16] was 474 mL/min/kg, the Activity [17] was “Active” and the Activity [18] was “Active”. For the same compound, the Activity [19] was “Active”, the Activity [20] was “inactive” and the Activity [21] was “inactive”. For the same compound, the Activity [22] was “Active”.
